In PMC2151501 (The Journal of General Physiology, 2006):
Entries after “also recorded” stand apart in the source; their conditions may differ. No end group written: not given here.

How the values were obtained:
[1] = biological target: hNav1.5-CW/F1760K mutant Na+ channels (Homo sapiens, UniProt Q14524, A410W/F1760K/L409C); conditions: ref Wang and Wang, cited from earlier work
[2] = tested on: voltage-gated Na+ channels; conditions: ref Catterall, 1980; Wang and Wang, 2003; Strichartz, et al., 1987; cited from earlier work
[3] = biological target: T1, hNav1.5-CW inactivation-deficient mutant Na+ channels (Homo sapiens, UniProt Q14524, A410W/L409C); test: Use-dependent block during repetitive pulses; assay type: cell-based; conditions: for use-dependent block of peak currents, 20 ms pulses: β4_154–167 n = 6, acetyl-KIFMK-amide n = 5
[4] = biological target: T2, inactivation-deficient hNav1.5-CW mutant Na+ channels (Homo sapiens, UniProt Q14524, A410W/L409C); test: On and off rates of β4_154–167 binding at 50 mV; assay type: cell-based
Method in brief: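 HEK293t cells transiently co-expressing inactivation-deficient hNav1.5-CW with rat β1, whole-cell clamp at 22–24°C, holding −140 mV. Peptide was included in the pipette solution (NaF/NaCl/EGTA/HEPES, pH 7.2) at 25–250 μM. The time-dependent block at 50 mV was fitted single-exponentially. 1/τ was plotted against concentration and fitted by linear regression: slope gave kon, intercept gave koff; n = 5.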

[5] = tested on: Shaker K+ channels; conditions: 50 mV, ref Murrell-Lagnado and Aldrich, 1993; cited from earlier work
[6] = biological target: T3, inactivation-deficient hNav1.5-L409C/A410W (hNav1.5-CW) Na+ channels (Homo sapiens, UniProt Q14524, A410W/L409C); conditions: ref Eaholtz et al., 1994; Tang et al., 1996; Wang and Wang, 2005; cited from earlier work
[7] = biological target: T1, hNav1.5-CW inactivation-deficient mutant Na+ channels; test: Unblocking upon repolarization, two-pulse protocol; assay type: cell-based; conditions: 2 mM in pipette
Method in brief: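 Whole-cell hNav1.5-CW currents were recorded in HEK293t cells at room temperature with 2 mM peptide in the pipette. A two-pulse protocol with a 10-ms interpulse interval was used. Peak current amplitude at the second pulse was compared with that at the first.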

[8] = tested on: inactivation-deficient rNav1.2 Na+ channels; conditions: ref Eaholtz et al., 1994; Tang et al., 1996; Wang and Wang, 2005; cited from earlier work
[9] = tested on: BTX-modified wild-type hNav1.5 Na+ channels; test: Time-dependent block of BTX-modified wild-type Na+ currents; assay type: cell-based; conditions: 4 μM BTX; acetyl-KIFMK-amide 2 mM, β4_154–167 1 mM, after 2,000 pulses
Method in brief: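 Channels were modified by 4 μM BTX (final, from 0.5 mM DMSO stock) in the pipette, which also held either 2 mM acetyl-KIFMK-amide or 1 mM peptide. Cells were held at −140 mV and depolarized to 50 mV. The maintained-to-peak current ratio at 50 mV was measured. Five to six cells.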

[10] = biological target: T2, inactivation-deficient hNav1.5-CW mutant Na+ channels; test: Resurgent Na+ currents near the activation threshold; assay type: cell-based; conditions: 2 mM in pipette, −80 to −20 mV, five cells
Method in brief: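 Whole-cell recording at room temperature (22–24°C) from transfected HEK293t cells expressing hNav1.5-CW plus rat β1, with 2 mM acetyl-peptide in the internal solution. After the test pulse, tail currents were recorded at −80 to −20 mV in 20-mV steps. Bath: 65 mM NaCl, 85 mM choline Cl, 2 mM CaCl2, 10 mM HEPES, pH 7.4. Five cells.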

[11] = biological target: T3, inactivation-deficient hNav1.5-L409C/A410W (hNav1.5-CW) Na+ channels; assay type: cell-based; conditions: intracellular peptide, 50 mV; 25–250 μM for β4_154–167
Method in brief: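 Transiently transfected HEK293t cells (calcium phosphate; CD8 bead selection; used 1–4 d) expressing hNav1.5-L409C/A410W with rat β1. Peptide at 25–250 μM was dialysed via the pipette. Whole-cell currents were recorded at 50 mV from −140 mV holding, at 22–24°C. Decay was fitted with a single exponential. Steady-state block was taken ∼30 min after break-in.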

[12] = tested on: Na+ channels in dissociated neurons; conditions: ref Grieco and Raman, 2004; cited from earlier work
[13] = 2 mM in pipette, 50 mV/20 ms at 1 Hz

For Batrachotoxin [BTX], the “sensitivity of hNav1.5-CW/F1760K to BTX (in words)” value [1]; 2003 is listed as “BTX-resistant” and the “effect of BTX on voltage-gated Na+ channels (in words)” value [2] is listed as “eliminates the fast inactivation of voltage-gated Na^+ channels”.
For KKLITFILKKTREK [β4_154–167], the “use-dependent block of peak currents, 20 ms pulses” value [3, 13] was 2.9 ± 1.6%, the koff ([4]; read-out: off rate (koff) of binding) was 49.1 s⁻¹ and the kon ([4]; read-out: on rate (kon) of binding) was 1.01e+07 M⁻¹ s⁻¹.
In the case of “ShB peptide: the first 20 amino acids on the NH2 terminus of the Shaker channel (MAAVAGLYGLGEDRQHRKKQ; UniProt P08510 1-20, looked up, fragment)”, the koff [5] is given as 13.8 s⁻¹.
For acetyl-KIFMK-amide, the “effect of hNav1.5-F1760K on time-dependent block (in words)” value ([1]; hNav1.5-F1760K, 2005) is listed as “hinders its time-dependent block”, the “effect of hNav1.5-F1760K on use-dependent block (in words)” value ([1]; hNav1.5-F1760K, 2005) is listed as “abolishes the use-dependent block” and the “additional use-dependent block on outward peak and inward tail currents” value [3, 13] is listed as about 65%. The “tail current decay relative to β4_154–167” value [3, 13] was “four times faster”, the “use-dependent block of peak currents, 20 ms pulses” value [3, 13] was 62.4 ± 3.1% and the “use-dependent block, 3 ms pulses” value ([3]; 2 mM in pipette, repetitive pulses, 3 ms, n = 5) was 28.5 ± 0.4%. The “fitted τ of use-dependent block, 1 ms pulses” value ([3]; 50 mV for 1 ms at 1 Hz, n = 5) was 27.1 pulses, the “use-dependent block, 1 ms pulses” value ([3]; 50 mV for 1 ms at 1 Hz, n = 5) was 15.5 ± 0.4% and the “fitted τ of use-dependent block, 3 ms pulses” value ([3]; repetitive pulses, 3 ms, n = 5) was 14.5 pulses. For the same substance, the “restoration of fast inactivation, inactivation-deficient hNav1.5 (in words)” value [6] was “can restore fast inactivation”, the “tail current decay τ, short test pulse” value ([7]; short test pulse, n = 6) was 0.23 ± 0.02 ms and the “unblocking upon repolarization (in words)” value ([7]; −140 mV, two-pulse protocol, 10-ms interval, six cells) was “also occurred rapidly”. The “restoration of fast inactivation, rNav1.2 (in words)” value [8] was “can restore fast inactivation”, the “block of BTX-modified open Na+ channels (in words)” value [9] was “resistant to β4_154–167 and acetyl-KIFMK-amide block; also recorded: little time-dependent block was found” and the “resurgent tail currents near activation threshold (in words), acetyl-KIFMK-amide” value [10] was “elicited robust resurgent currents”. The “time-dependent block of inactivation-deficient Na+ currents (in words)” value [11] was “restored the fast inactivation phenotype in hNav1.5 inactivation-deficient Na^+ channels”.
For β-pompilidotoxin, the “effect on fast inactivation gating (in words)” value [12] is listed as “slowed the fast inactivation gating considerably”.
